Shown are actives, neighbours in structure and some others; about 2.7% of the full set was active somewhere.
ABCB1 inh: human ABCB1 inhibition, ABCG2 as counter-screen; 190,000 compounds, 0.067% hits; CCRF-Adr cells, JC-1 efflux, flow cytometry; P08183; inhibition, % at 6.6 µM; in the data active = inhibition above about 40%;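 note: 0% = vehicle and 100% = reference inhibitor; higher value means more JC-1 retained so stronger ABCB1 efflux block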
Redox H2O2 prof: compounds producing H2O2 with reducing agent – biochemical, NIH compound library profiling, artefact control for MLSCN library redox annotation, primary screen; DTT-dependent redox cycling H2O2, phenol red/HRP absorbance; 100% = 100 µM peroxide control, 0% = buffer; activation, % at 10 µM; 200,000 compounds, 0.03% hits; AID 878;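 active = activation of at least 50% relative to the plate's high and low controls in the primary single-dose screen; inactive = activation below 50%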;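 note: compound incubated with DTT at 0.8 mM final as the reducing agent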
Measles CPE: protection of cells from measles virus; protection (pct of control), % at 4 µM; 140,000 compounds, 1.5% hits; Measles virus-infected cells, CPE protection, absorbance; in the data active = protection mostly above about 24%, no sharp cut-off; inactive = mostly below about 26%
FLuc stim CS: firefly luciferase counter-screen for stimulation assays. P08659. ATPlite luciferase biochemical, luminescence, 10 min; 0 = ATP-free wells, 1 = DMSO control. activation factor at 10 µM. 200,000 tested, under 10 active. AID 1027;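 active = luciferase activation factor, scaled between plate controls, of at least 2 with compound at 10 µM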
Target sequence (P08659 whole entry, looked up): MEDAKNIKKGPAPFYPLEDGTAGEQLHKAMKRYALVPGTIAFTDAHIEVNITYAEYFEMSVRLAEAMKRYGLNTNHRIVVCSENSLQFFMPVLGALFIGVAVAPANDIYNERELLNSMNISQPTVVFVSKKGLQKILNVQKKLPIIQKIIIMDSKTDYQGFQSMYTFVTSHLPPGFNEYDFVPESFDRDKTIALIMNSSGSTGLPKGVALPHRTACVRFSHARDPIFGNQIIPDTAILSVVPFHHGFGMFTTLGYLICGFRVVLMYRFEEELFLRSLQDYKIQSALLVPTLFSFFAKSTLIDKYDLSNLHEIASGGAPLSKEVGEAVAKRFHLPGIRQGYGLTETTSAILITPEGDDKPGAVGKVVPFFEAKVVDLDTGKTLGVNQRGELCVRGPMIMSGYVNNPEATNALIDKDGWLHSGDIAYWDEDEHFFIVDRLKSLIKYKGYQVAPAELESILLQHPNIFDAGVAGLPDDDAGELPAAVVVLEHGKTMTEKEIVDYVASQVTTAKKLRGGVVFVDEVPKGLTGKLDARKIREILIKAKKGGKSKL
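Material: luciferase plus luciferin reagent, cell-free. Medium: PBS buffer for ATP. Also added: ATP substrate, dispensed from a 10.24 µM working solution in PBS. Doses: test compounds dosed from 2 mM stocks in 100% DMSO. Incubation: 10 min post-reagent at room temperature. Technique: light output (luminescence). Read-out basis: luminescence gain marking luciferase activators.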
ABCG2 block: human ABCG2 inhibition, ABCB1 as counter-screen | 190,000 compounds, 0.1% hits | AID 1325 | inhibition, % at 6.6 µM | Q9UNQ0 | IgMXP3 cells, JC-1 efflux, flow cytometry;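 active = inhibition above 80%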;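 note: 0% = DMSO and 100% = nicardipine control wells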
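Assay system – ABCG2 IgMXP3 and barcoded ABCB1 CCRF-Adr cell mix · Input – 3 million cells/mL in well · Reagent – JC-1 fluorescent substrate · Compound – single test compound dose, 6.6 µM final · Timing – 10 min exposure at 25 °C with rotation, no wash · Detection – flow cytometry of retained JC-1 fluorescence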
FLuc inhib CS: Photinus pyralis luciferase inhibition counter-screen | 200,000 compounds, 1.5% hits | inhibition, % at 10 µM | P08659 | ATPLite firefly luciferase biochemical luminescence, 10 min;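 active = inhibition above about 50% when tested at 10 µM, limit read from the data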
Redox H2O2 DR: generates H2O2 by DTT-dependent redox cycling, confirmed in dose response | shares compounds with Redox H2O2 prof | phenol red-HRP absorbance | EC50, µM | 60 compounds, 40% hits;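 active = EC50 under a set limit for hydrogen peroxide production with the reducing agent DTT present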
An asterisk follows results filed as active; . = no result shown.

SMILES	ABCB1 inh	Redox H2O2 prof	Measles CPE	FLuc stim CS	ABCG2 block	FLuc inhib CS	others
C=C(C)c1cccc(C(C)(C)NC(=O)Nc2cc(C)ccc2OC)c1	1	3	60*	1.1	4	-6
O=C(CSc1nnc(Cc2ccccc2)o1)NCc1ccc2c(c1)OCO2	2	-2	.	1	5	-3
CSCCC(=O)N1C(C)CCCC1C(=O)O (configuration not stated)	0	-8	26*	1.1	4	-5
NNC(=O)c1nc[nH]c1C(=O)Nc1ccccc1[N+](=O)[O-]	0	1	.	1	3	0
CS(=O)(=O)N1CCN(C(=O)NC2CCCCC2)CC1	0	0	.	1.1	1	-8
Cc1cc(C(=O)c2ccccc2)nc2ccccc12	0	0	20	1.1	1	-8
CN(Cc1cccnc1)Cc1cn(Cc2ccccc2)nc1-c1ccc2c(c1)OCO2	1	0	.	1	1	-2
CC(=O)Nc1ccc(-n2nnnc2SCC(=O)NCc2cccs2)cc1	0	0	.	1.1	-1	-10
O=C(O/N=C1/CCCc2occc21)c1ccc(F)cc1	1	-1	.	0.2	3	80*
O=C(Nc1ccc(S(=O)(=O)N2CCCCC2c2cccnc2)cc1)c1c(F)cccc1F (configuration not stated)	1	-1	.	1	2	-2
S=C(NCCC(c1ccccc1)c1ccccc1)Nc1ccc(Cl)cc1	0	2	48*	1.1	2	-6
c1ccc(-c2nnc(CN3CCC4(CC3)OCCO4)o2)cc1	1	1	2	1	3	-4
Cc1ccc(C2=C/C(=C/c3cccs3)C(=O)O2)cc1	-1	0	14	0.1	-4	85*
CC(C)n1c(/C=C/c2ccccc2)nc2ccccc21	0	0	3	0.3	1	70*
O=C(N/N=C/c1ccc([N+](=O)[O-])o1)c1cc(-c2cccc(Br)c2)nc2ccccc12	0	-4	4	0.8	6	17
COc1ccc2c(c1OC)C(=O)OC2Nc1nc(-c2ccc(-c3ccccc3)cc2)cs1 (configuration not stated)	0	0	5	0.3	-2	74*
COc1ccc(-c2noc(=O)[nH]2)cc1	0	0	5	1	0	0
NC(=O)c1ccccc1NC(=O)/C=C/c1cccc(Cl)c1	0	1	17	0.4	2	56*
CS/C(=N\S(=O)(=O)c1ccc(Cl)cc1)c1ccccc1	1	0	5	1.1	3	-8
CC(C)(C)C1CCc2sc(C(=O)NNC(=O)CCl)cc2C1 (configuration not stated)	0	0	.	0.4	2	57*
NC(=O)C1CCN(C2=C(Cl)C(=O)c3ccccc3C2=O)CC1	1	356*	4	1	4	4	Redox H2O2 DR=>50
Clc1ccc(-n2nnnc2-c2ccccc2)cc1	0	0	52*	1.1	0	-7
COc1ccccc1OCc1nc2ccccc2[nH]1	0	-1	19	0.8	2	17
Cc1cccc(NC(=O)c2cnc3sccn3c2=O)c1	1	0	.	0.4	9	60*
CCn1nc(C(=O)OCC(=O)c2cc(C)n(Cc3cccs3)c2C)c2ccccc2c1=O	1	2	12	0.4	1	58*
Cc1cccc(Nc2nnc(-c3ccc(C(=O)N4C[C@H]5C[C@H](C4)c4cccc(=O)n4C5)cc3)c3ccccc23)c1	0	3	12	1	0	-4
Cc1cc(C(=O)OCC(=O)NC2CCS(=O)(=O)C2)c2ccccc2n1 (configuration not stated)	0	0	.	1	11	-4
Cc1ccc(C(=O)NNC(=O)CCC(=O)Nc2cccc(Cl)c2C)cc1	0	0	4	1	2	-1
CCCc1nc2c(=O)n(C)c(=O)nc-2n(C)n1	0	128*	.	1.1	-2	-5	Redox H2O2 DR=1.5*
O=c1[nH]c(N/N=C/c2ccccc2)nc2ccccc12	1	4	20	0.3	25	67*

Assay outcomes from PubChem.
